Reference: PubChem BioAssay AID488936 (Broad Institute, 2010)
The source made the active and inactive calls.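 Rule for the calls: active = compounds lowering caspase luminescence whose fitted AC50 is at most ten times their top valid dose; inconclusive = flat partial inhibition or a poor quality curve fit; inactive = the rest.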

System: INS-1E cytokine-induced caspase-3/7 luminescence, 48 h
Assay: reduction of caspase-3/7 signal in INS-1E – INS-1E rat cells, dry powder, set 2, orthogonal assay for beta-cell apoptosis inhibitor project, dose response (AID 488936)
Details: not given
Procedure, shortened: (§1)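 Assay system: rat INS-1E insulinoma cells; Reagent: IFN-gamma, TNF-alpha and IL-1β cytokine cocktail; Control set: SAHA positive control; Measure: IC50 of caspase-3/7 activity from concentration-response curve; Detection: Luciferase-based luminescence, Caspase-Glo 3/7 reagent; Times: 48 h cytokine and compound exposure, 1 h detection.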
For C[C@@H]1CN([C@@H](C)CO)C(=O)c2cccc(NC(=O)Nc3cccc4ccccc34)c2O[C@H]1CN(C)S(=O)(=O)c1ccc2c(n1)N(C)CCO2, the AC50 was > 26 µM (inactive). With COc1ccc(S(=O)(=O)N(C)C[C@@H]2Oc3c(NC(=O)Nc4ccccc4)cccc3C(=O)N([C@@H](C)CO)C[C@H]2C)cc1 the AC50 was > 26 µM (inactive). For C[C@@H]1CN([C@@H](C)CO)C(=O)c2cccc(NC(=O)Nc3cccc(Cl)c3Cl)c2O[C@H]1CN(C)S(=O)(=O)c1ccc2c(c1)OCCO2, the AC50 was > 26 µM (inactive). In the case of COc1ccc(S(=O)(=O)N(C)C[C@@H]2Oc3c(NC(=O)Nc4cccc5ccccc45)cccc3C(=O)N([C@H](C)CO)C[C@H]2C)cc1, the AC50 is reported as > 23.5 µM (inactive).

System: not listed separately
Assay: as above
Details: INS-1E cytokine-induced caspase-3/7 luminescence, 48 h; at 12 µM (top of the series)
Procedure, shortened: as §1
In the case of COc1ccc(S(=O)(=O)N(C)C[C@@H]2Oc3c(NC(=O)Nc4cccc5ccccc45)cccc3C(=O)N([C@@H](C)CO)C[C@H]2C)cc1C, the activity change, negative = inhibition is reported as -20.2% (inactive).

Same assay, conditions: INS-1E cytokine-induced caspase-3/7 luminescence, 48 h; at 23.5 µM (top of the series)
With Cc1ccc(S(=O)(=O)N(C)C[C@@H]2Oc3c(NC(=O)Nc4cccc5ccccc45)cccc3C(=O)N([C@H](C)CO)C[C@H]2C)cc1 the activity change, negative = inhibition was -12.7% (inactive). For COc1ccc(S(=O)(=O)N(C)C[C@@H]2Oc3c(NC(=O)C4CC4)cccc3C(=O)N([C@@H](C)CO)C[C@H]2C)cc1, the activity change, negative = inhibition was -6.93% (inactive). For C[C@@H]1CN([C@@H](C)CO)C(=O)c2cccc(NC(=O)Nc3cccc4ccccc34)c2O[C@H]1CN(C)C(=O)Nc1ccccc1, the activity change, negative = inhibition was 14.9% (inactive).

Same assay, conditions: INS-1E cytokine-induced caspase-3/7 luminescence, 48 h; at 26 µM (top of the series)
For C[C@@H]1CN([C@@H](C)CO)C(=O)c2cccc(NC(=O)Nc3cccc4ccccc34)c2O[C@H]1CN(C)S(C)(=O)=O, the activity change, negative = inhibition was -7.6% (inactive). With COc1ccc(S(=O)(=O)N(C)C[C@@H]2Oc3c(NS(=O)(=O)c4ccccc4)cccc3C(=O)N([C@@H](C)CO)C[C@H]2C)cc1 the activity change, negative = inhibition was -6.46% (inactive). In the case of CNC[C@@H]1Oc2c(NC(=O)Nc3cccc4ccccc34)cccc2C(=O)N([C@@H](C)CO)C[C@H]1C, the activity change, negative = inhibition is reported as -6.33% (inactive). With C[C@@H]1CN([C@H](C)CO)C(=O)c2cccc(NC(=O)Nc3ccccc3)c2O[C@H]1CN(C)S(=O)(=O)c1ccc(Cl)cc1 the activity change, negative = inhibition was -6.09% (inactive). In the case of C[C@@H]1CN([C@@H](C)CO)C(=O)c2cccc(NC(=O)Nc3cccc4ccccc34)c2O[C@H]1CN(C)S(=O)(=O)c1ccc2c(c1)OCO2, the activity change, negative = inhibition is reported as -4.01% (inactive). For N#Cc1ccc2cc(Br)c(C(F)(F)P(=O)(O)O)cc2c1, the activity change, negative = inhibition was -14.1% (inactive). For COc1ccc(S(=O)(=O)N(C)C[C@@H]2Oc3c(NC(=O)Nc4cccc5ccccc45)cccc3C(=O)N([C@@H](C)CO)C[C@H]2C)cc1F, the activity change, negative = inhibition was 5.84% (inactive). With COc1ccc(S(=O)(=O)N(C)C[C@@H]2Oc3c(NS(C)(=O)=O)cccc3C(=O)N([C@@H](C)CO)C[C@H]2C)cc1 the activity change, negative = inhibition was -6.62% (inactive). With COc1ccc(S(=O)(=O)N(C)C[C@@H]2Oc3c(NC(=O)Nc4ccc5c(c4)OCO5)cccc3C(=O)N([C@@H](C)CO)C[C@H]2C)cc1 the activity change, negative = inhibition was -4.99% (inactive). With C[C@@H]1CN([C@@H](C)CO)C(=O)c2cccc(NC(=O)Nc3ccc(F)cc3)c2O[C@H]1CN(C)S(=O)(=O)c1ccc(Cl)cc1 the activity change, negative = inhibition was -5.69% (inactive). In the case of C[C@@H]1CN([C@@H](C)CO)C(=O)c2cccc(NC(=O)Nc3cccc4ccccc34)c2O[C@H]1CN(C)S(=O)(=O)c1ccccc1F, the activity change, negative = inhibition is reported as 21.8% (inactive). With COc1ccc(S(=O)(=O)N(C)C[C@@H]2Oc3c(NC(=O)Nc4ccc(C(F)(F)F)cc4)cccc3C(=O)N([C@@H](C)CO)C[C@H]2C)cc1 the activity change, negative = inhibition was 13.3% (inactive). With COc1ccc(S(=O)(=O)N(C)C[C@@H]2Oc3c(NC(=O)Nc4cccc5ccccc45)cccc3C(=O)N([C@@H](C)CO)C[C@H]2C)cc1OC the activity change, negative = inhibition was -11.6% (inactive). With COc1ccc(S(=O)(=O)N(C)C[C@@H]2Oc3c(NC(=O)Nc4cccc5ccccc45)cccc3C(=O)N([C@@H](C)CO)C[C@@H]2C)cc1 the activity change, negative = inhibition was -6.51% (inactive). In the case of C[C@@H]1CN([C@@H](C)CO)C(=O)c2cccc(NC(=O)Nc3ccccc3)c2O[C@H]1CN(C)S(=O)(=O)c1ccc(Cl)cc1, the activity change, negative = inhibition is reported as -7.25% (inactive). For COc1ccc(S(=O)(=O)N(C)C[C@@H]2Oc3c(NC(=O)Nc4cccc5ccccc45)cccc3C(=O)N([C@@H](C)CO)C[C@H]2C)cc1, the activity change, negative = inhibition was -10.2% (inactive). For COc1ccc(S(=O)(=O)N(C)C[C@@H]2Oc3c(NS(=O)(=O)c4ccc(Cl)cc4)cccc3C(=O)N([C@@H](C)CO)C[C@H]2C)cc1, the activity change, negative = inhibition was -4.43% (inactive). With C[C@@H]1CN([C@@H](C)CO)C(=O)c2cccc(NC(=O)Nc3cccc4ccccc34)c2O[C@H]1CN(C)S(=O)(=O)c1ccc(F)cc1 the activity change, negative = inhibition was 4.91% (inactive). With C[C@@H]1CN([C@@H](C)CO)C(=O)c2cccc(NC(=O)Nc3cccc4ccccc34)c2O[C@H]1CN(C)S(=O)(=O)c1ccc2c(c1)OCCCO2 the activity change, negative = inhibition was 0.778% (inactive). In the case of C[C@@H]1CN([C@@H](C)CO)C(=O)c2cccc(NC(=O)Nc3cccc4ccccc34)c2O[C@H]1CN(C)S(=O)(=O)c1ccc2ncsc2c1, the activity change, negative = inhibition is reported as -18.8% (inactive). For C[C@@H]1CN([C@@H](C)CO)C(=O)c2cccc(NC(=O)Nc3cccc4ccccc34)c2O[C@H]1CN(C)C(=O)NC1CCCCC1, the activity change, negative = inhibition was 27.4% (inactive). For C[C@@H]1CN([C@@H](C)CO)C(=O)c2cccc(NC(=O)Nc3cccc4ccccc34)c2O[C@H]1CN(C)S(=O)(=O)c1cccc(F)c1, the activity change, negative = inhibition was 6.97% (inactive). In the case of COc1ccc(S(=O)(=O)N(C)C[C@@H]2Oc3c(NC(=O)c4ccncc4)cccc3C(=O)N([C@@H](C)CO)C[C@H]2C)cc1, the activity change, negative = inhibition is reported as -4.94% (inactive).
